The EternaBench riboswitch data

System: MS2 coat protein
Assay: apparent Kd, MS2 coat protein; higher = weaker binding; RNA-MaP array; theophylline 2 mM where present
Method in brief: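 In 100 mM Tris-HCl pH 7.5, 80 mM KCl, 4 mM MgCl2, BSA, DTT, yeast tRNA and Tween-20, SNAP-549-labelled MS2 coat protein was titrated from 0.7 or 1.5 nM, doubling to 3 µM, over designs transcribed by stalled E. coli RNA polymerase on Illumina sequencing-chip clusters. This was done first without ligand, then with ligand held constant. After green signal was normalised to red-channel RNA signal and control-cluster median Fmax, the apparent Kd was taken as the median of filtered per-cluster binding-curve fits.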

[1] = designed as: OFF switch for theophylline, no ligand
[2] = ligand present: theophylline, designed as: OFF switch for theophylline
[3] = designed as: ON switch for theophylline, no ligand
[4] = ligand present: theophylline, designed as: ON switch for theophylline

In the case of “AGACAUGAGGAUCACCCAUGUAGCAUGGAUACCAGAUGUAGAUUAGUCCCUUGGCAGCUGUGGUGAAGUGAUGCAUUGCUCCUAG”, the “apparent Kd” value [1] is reported as 63.2 nM and the “apparent Kd” value [2] is reported as 61.6 nM.
In the case of “UGUUUUAAAAGUGAUACCAGACAAACAUGAGGAUCACCCAUGUAACAUGAGAGAUAAUAAGUCCCUUGGCAGCACAUAAUUAGUA”, the “apparent Kd” value [3] is reported as 31.8 nM and the “apparent Kd” value [4] is reported as 26.4 nM.
With “UACAUGAGGAUCACCCAUGUGGCGGAUGAUACCAGUAUGGUGACAUACCCUUGGCAGCAUGCUAUGAGGAUCACCCAUGUGUGCA” the “apparent Kd” value [1] was 85.3 nM and the “apparent Kd” value [2] was 166 nM.
“AUCGUACCUGGUGAUACCAGCAAUUGCUCGUGACAUGAGGAUCACCCAUGUGACCAGUGAUGCCCUUGGCAGCAUGGUCGGUGCA” was tested, and the “apparent Kd” value [3] was 68.7 nM and the “apparent Kd” value [4] was 27.2 nM.
In the case of “GUCAGUAGAACAGAUACCAGUCAAAGGCUGUGAUCUCAUAACAUGAGGAUCACCCAUGUUGACCCUUGGCAGCUGUGGGCGAGGG”, the “apparent Kd” value [1] is reported as 45.2 nM and the “apparent Kd” value [2] is reported as 391 nM.
With “ACAUGAGGAUCACCCAUGUAACGUCUUGAUACCAGACGAGAAGUAGUCCCUUGGCAGCAAAUACGUGAGGGUCACACAUGUGUAA” the “apparent Kd” value [1] was 23.4 nM and the “apparent Kd” value [2] was 61.5 nM.
“UACAUGAGGAUCACCCAUGUAUACAUGGAUACCAGCGACAAUGGGCGCCCUUGGCAGCUAGUGGAUGGAGGGUGGCCACAGUACU” was tested, and the “apparent Kd” value [1] was 70.2 nM and the “apparent Kd” value [2] was 71.8 nM.
With “UCUUUCUUUGUAGAUACCAGCAUGUUAAGUUUCUUUUGACAUGAGGAUCACCCAUGUACAUGCCCUUGGCAGCUACAUUUUCUUU” the “apparent Kd” value [3] was 15.2 nM and the “apparent Kd” value [4] was 16.5 nM.
In the case of “AGACAUGAGGAUCACCCAUGUAGUACGGAUACCAGAUCCAGAUGUAUCCCUUGGCAGCUGUGGUACAGCGUUGCAACGCUCCUAG”, the “apparent Kd” value [1] is reported as 16 nM and the “apparent Kd” value [2] is reported as 15.3 nM.
In the case of “AAAACACAUGAGGAUCACCCAUGUCAUGAUACCAGUCCACAUGAGGACCCUUGGCAGCAUAAAAUGGGUAACAUGAGGAUAACCC”, the “apparent Kd” value [1] is reported as 29.6 nM and the “apparent Kd” value [2] is reported as 82.8 nM.
“GGUGUAUCCAUCGAUACCAGCCACCACCGAUAGACCACAUGAGGAUCACCCAUGUUGGGUGGCCCUUGGCAGCGGUGGCUGUGCC” was tested, and the “apparent Kd” value [3] was 317 nM and the “apparent Kd” value [4] was 172 nM.
“CAAACAUGAGGAUCACCCAUGUAAUCAGAUACCAGUGACGAAAGUCACCCUUGGCAGCUGAGUACAUUAGUUCUAAGGUGUUUGA” was tested, and the “apparent Kd” value [1] was 44.6 nM and the “apparent Kd” value [2] was 50.2 nM.
“AGACAUGAGGAUCACCCAUGUAGUACGGAUACCAGAUCCAGAUGCGUCCCUUGGCAGCUGUAGUACAGCGUUACAUCGCUCGUAG” was tested, and the “apparent Kd” value [1] was 20.8 nM and the “apparent Kd” value [2] was 32.1 nM.
In the case of “AAGCAGGGUGUAAAAUAAAUAAUCACUGAUACCAGACUAUGAGAUGUCCCUUGGCAGCAGAAACAUGAGGAUCACCCAUGUAAUA”, the “apparent Kd” value [1] is reported as 22.7 nM and the “apparent Kd” value [2] is reported as 32.3 nM.
“AUCGUACCUGAUGAUACCAGCAUGUGAUCGUAACAUGAGGAUCACCCAUGUAAUCAGUGAUGCCCUUGGCAGCAUGAUCGGUACA” was tested, and the “apparent Kd” value [3] was 97.7 nM and the “apparent Kd” value [4] was 20.5 nM.
“UGUAACAUGAGGAUCACCCAUGUGCACGAUACCAGCUUAUUGAUAGGCCCUUGGCAGCGUAUGCGGAAGCUGUAUAAUAUAUAUC” was tested, and the “apparent Kd” value [3] was 11.3 nM and the “apparent Kd” value [4] was 12.7 nM.
“AGCCCUGUACUAGAUACCAGCUACAUGAGGAUCACCCAUGUGCGUCAAGACUGACUGUGUGGCCCUUGGCAGCUGCUCGCAUGUA” was tested, and the “apparent Kd” value [1] was 146 nM and the “apparent Kd” value [2] was 208 nM.
For “UCGUCCUCCGCAAGGAGGAGGAGUUGCGAUACCAGCACGGUAACGUGCCCUUGGCAGCGCACAUGAGGAUCACCCAUGUGGUGUU”, the “apparent Kd” value [1] was 214 nM and the “apparent Kd” value [2] was 489 nM.
“UGACAUUGCUGCGAUACCAGACAUGAGGAUCACCCAUGUACCAAGGUACGAAAAUAACAUGUCCCUUGGCAGCGCAGCAAUGUCU” was tested, and the “apparent Kd” value [1] was 12.6 nM and the “apparent Kd” value [2] was 254 nM.
With “UUACGAGGCUAUCCACUUUGAUUUUGUGAUACCAGAAUAAUUUUAUUCCCUUGGCAGCAUGACAUGAGGAUCACCCAUGUGUCUU” the “apparent Kd” value [3] was 38 nM and the “apparent Kd” value [4] was 61.7 nM.
For “ACGUCAACCCUUAUGUUGAUGCAAGACGAUACCAGCCUGGAUACAGGCCCUUGGCAGCGUCAACAUGAGGAUCACCCAUGUAAUA”, the “apparent Kd” value [3] was 82.8 nM and the “apparent Kd” value [4] was 118 nM.
“UUUGCACAUGAGGAUCACCCAUGUACAGAUACCAGCCUCAUCUACGGCCCUUGGCAGCUGAGACAAUGGUGACGUGACGGGCUUU” was tested, and the “apparent Kd” value [1] was 11.7 nM and the “apparent Kd” value [2] was 28.2 nM.
With “AGCCUAUUACAUGAGGAUCACCCAUGUGAUACCAGUCAGGAAACUGACCCUUGGCAGCGCAUGAGGAUCACCCAUGCGCGAGGCA” the “apparent Kd” value [1] was 11 nM and the “apparent Kd” value [2] was 11.9 nM.
With “UAUAUGGUGAUGGAUACCAGCAGAGAAAACGUUUAUCCUAACAUGAGGAUCACCCAUGUAUGCCCUUGGCAGCUGUUGUUAUAUA” the “apparent Kd” value [1] was 37.9 nM and the “apparent Kd” value [2] was 29.7 nM.
With “AAUAAGUACUUUGAUACCAGCCUGCCAUCAUGCUAAUUUACAUGAGGAUCACCCAUGUUAGGCCCUUGGCAGCAAAGUGCAAUAA” the “apparent Kd” value [1] was 12.5 nM and the “apparent Kd” value [2] was 25.6 nM.
